Assay results reported in ChEMBL document CHEMBL5046259, “Cannabinoids Block Cellular Entry of SARS-CoV-2 and the Emerging Variants” (J Nat Prod, 2022).
Values after ≈ are worked out from the molar mass of the structure shown.

Columns and labels:
Format in all cases: functional, organism-based
[1] = test system: SARS-CoV-2; assay: Antiviral activity against SARS-CoV-2 variant B.1.1.7 strain infected in African green monkey Vero E6 cells assessed as inhibition of viral entry incubated for 1 hr proir to infection and measured after 48 hrs by Focus forming assay; details: Severe acute respiratory syndrome coronavirus 2, B.1.1.7, Vero C1008
[2] = test system: SARS-CoV-2; assay: Antiviral activity against pseudovirus SARS-CoV-2 spike protein infected in HEK293T cells overexpressing ACE2 assessed as inhibition on pseudovirus infection incubated for 45 hrs by fluorescence microscopy; details: Severe acute respiratory syndrome coronavirus 2, HEK-293T
Summary of the method: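 293T-ACE2 cells were seeded at 10 000 per well. Spike-pseudotyped lentivirus carrying a GFP reporter was mixed with 2-fold serial dilutions of compound (in DMSO) or vehicle for 1 h at 37 °C, then added to cells with 5 μg/mL Polybrene. After 44 h, cells were fixed and DAPI-stained. Total GFP area was normalized to DAPI and to vehicle (n = 3). IC50 came from a three-parameter logistic fit.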

[3] = test system: SARS-CoV-2; assay: Antiviral activity against SARS-CoV-2 variant B.1.351 strain infected in African green monkey Vero E6 cells assessed as inhibition of viral entry incubated for 1 hr prior to infection and measured after 48 hrs by Focus forming assay; details: Severe acute respiratory syndrome coronavirus 2, B.1.351, Vero C1008

C=C(C)[C@@H]1CCC(C)=C[C@H]1c1c(O)cc(CCCCC)c(C(=O)O)c1O [CANNABIDIOLIC ACID]
IC50 [1]: 11 µg/mL (≈ 30.7 µM)
IC50 [2]: 7.7 µg/mL (≈ 21.5 µM)
IC50 [3]: 19 µg/mL (≈ 53 µM)

CCCCCc1cc(O)c(C/C=C(\C)CCC=C(C)C)c(O)c1C(=O)O [CANNABIGEROLIC ACID]
IC50 [1]: 26 µg/mL (≈ 72.1 µM)
IC50 [2]: 8.4 µg/mL (≈ 23.3 µM)
IC50 [3]: 35 µg/mL (≈ 97.1 µM)
